ChEMBL document CHEMBL1144733, “Design and synthesis of nitrate esters of aromatic heterocyclic compounds as pharmacological preconditioning agents” (2008)
Activity calls are given as the source filed them. The calls are words filed in the database; no cut-off is given here.

Key:
Oryctolagus cuniculus [1] = assay: Cardioprotective effect in New Zealand white rabbit assessed as reduction of infract size at 1.3 mg/kg, iv administered before 30 of mins ischemia and 3 hrs of reperfusion in presence of adenosine receptor blocker 8-(p-sulfonyl) theophylline relative to control; format: functional; design: scale not given: the % may be the effect or the level left
Outline: (§1)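 Anesthetized (pentobarbital 30 mg/kg iv), ventilated male rabbits; regional myocardial ischemia 30 min, reperfusion 3 h. Total 1.3 mg/kg split into two iv boluses in 0.2 ml DMSO + 0.8 ml saline, 40 min and 1 min before ischemia; controls got vehicle. Microspheres delineated risk zone; 3 mm slices stained with 1% TTC, 20 min, 37 C; infarct/risk volume ratio (%). n = 5-10 per group.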

Oryctolagus cuniculus [2] = assay: Decrease in MDA level in New Zealand white rabbit at 1.3 mg/kg, iv after 20 mins of reperfusion relative to control; format: functional, organism-based; design: dose 1.3 mg/kg
Outline: (§2)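 Rabbit plasma sampled at baseline, 20 min ischemia, and 1 and 20 min reperfusion after 1.3 mg/kg iv (two boluses). MDA by N-methyl-2-phenyl-indole colorimetric kit: 0.2 ml plasma plus reagent and HCl, 45 C for 60 min, centrifuged, A586; MDA standard curve (2-20 lmol/ml); triplicate; mean ± SEM.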

Oryctolagus cuniculus [3] = assay: Cardioprotective effect in New Zealand white rabbit assessed as reduction of infract size at 1.3 mg/kg, iv administered before 30 mins of ischemia and 3 hrs of reperfusion relative to control; format: functional; design: scale not given: the % may be the effect or the level left; outline: as §1
Oryctolagus cuniculus [4] = assay: Cardioprotective effect in New Zealand white rabbit assessed as reduction of infract size at 1.3 mg/kg, iv administered before 30 mins of ischemia and 3 hrs of reperfusion in presence of mitoKATP blocker 5-hydroxydecanoic acid relative to control; format: functional; design: scale not given: the % may be the effect or the level left; outline: as §1
Oryctolagus cuniculus [5] = assay: Increase in MDA level in New Zealand white rabbit at 1.3 mg/kg, iv after 20 mins of ischemia relative to control; format: functional, organism-based; design: dose 1.3 mg/kg; outline: as §2
Oryctolagus cuniculus [6] = assay: Increase in circulating cGMP level in New Zealand white rabbit at 1.3 mg/kg, iv after 20 mins of ischemia by enzyme immunoassay relative to control; format: functional, organism-based; design: dose 1.3 mg/kg
Outline: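 Plasma from rabbits dosed 1.3 mg/kg iv (40 and 1 min pre-ischemia) drawn at 20 min of sustained ischemia. cGMP by competitive enzyme immunoassay: alkaline phosphatase-cGMP conjugate plus polyclonal antibody, 2 h at 25 C shaking, p-nitrophenyl phosphate 1 h, read 450 nm corrected at 550 nm; concentration from standard curve.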

O=[N+]([O-])OCCCCCCn1cnc2c(N3CCCCC3)ncnc21
Activity (Oryctolagus cuniculus [1]): 28.03% | Activity (Oryctolagus cuniculus [2]): Active | Activity (Oryctolagus cuniculus [3]): 19.8% | Activity (Oryctolagus cuniculus [4]): 21.9%

O=C(NCCO[N+](=O)[O-])c1ccc2ccccc2n1
Activity (Oryctolagus cuniculus [2]): Active | Activity (Oryctolagus cuniculus [3]): 22.4% | Activity (Oryctolagus cuniculus [5]): Active | Activity (Oryctolagus cuniculus [6]): Active

O=C(NCCO[N+](=O)[O-])c1cc2ccccc2[nH]1
Activity (Oryctolagus cuniculus [2]): Active | Activity (Oryctolagus cuniculus [3]): 20.5% | Activity (Oryctolagus cuniculus [5]): Active | Activity (Oryctolagus cuniculus [6]): Active | Activity (Oryctolagus cuniculus [4]): 40.12%

O=[N+]([O-])OCCCCCCCCCCCn1cnc2c(N3CCCCC3)ncnc21
Activity (Oryctolagus cuniculus [2]): Active | Activity (Oryctolagus cuniculus [6]): Active
